Results as given in ChEMBL document CHEMBL4513216, “Probing the Open Global Health Chemical Diversity Library for Multistage-Active Starting Points for Next-Generation Antimalarials” (ACS Infect Dis, 2020).

Test: Toxicity liver stage against HepG2, at 10uM
Assay type: cell-based
Parameters: test concentration 10 uM, cell line HepG2-A16-CD81EGFP
Settings: human, HepG2-A16-CD81EGFP cells; read-out: INHIBITION
Outline: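 Uninfected HepG2-A16-CD81EGFP cells, 3 × 10^3 per well, 1536-well, plated on prespotted compound at 10 μM final, parasite-free screening media added to match infected plates; puromycin 10 μM positive, DMSO 0.5% negative; run in parallel with 48 h PbLuc assay at 37 °C, 5% CO2; viability by CellTiter-Glo luminescence, normalized to controls.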

Row | Structure (SMILES) | cytotoxicity at 10 µM [%]
1 | CN(CCc1ccccc1)Cc1nc(-c2cnccn2)no1 | -0.911
2 | CCOc1ccccc1C(=O)N1CC(=O)N(C2CCC2)CC(O)C1 (configuration not stated) | 2.55
3 | NC(=O)[C@@H]1CN2CCN(C(=O)C3CC3)C[C@@H]2[C@H]1c1ccccc1 | 3.88
4 | O=C1CC(c2ccncc2)c2c(c(C(=O)O)cn2-c2ccccc2)N1 (configuration not stated) | -3.7
5 | O=C(NC1CCCCC1)c1ccc(Oc2ccc3nncn3n2)cc1 | 2.17
6 | COc1cccc2sc(N3CCN(C(=O)c4cc(C)on4)CC3)nc12 | 6.21
7 | Cc1nnc(C2CCN(C(=O)c3ccsc3)CC2)s1 | 10.5
8 | CN(C)CCN1C(=O)CO[C@@H]2CN(c3ncc(F)cn3)C[C@H]21 | 0.81
9 | N#Cc1cccc(CN2CCO[C@@H]3CNC[C@@H]32)c1 | 8.94
10 | O=C(NC1CC1)N1CCOC2(CCCN(c3cccc(F)c3)C2)C1 (configuration not stated) | 4.23
11 | CN(C)C(=O)N1CCCC2(CCN(Cc3ccc(Cl)c(F)c3)C2)C1 (configuration not stated) | 7.07
12 | CN1C2(CCN(Cc3ccc(F)cc3)C2)c2ccccc2S1(=O)=O (configuration not stated) | 13.5
13 | CC1=N[C@@]2(CC[C@@H]3CN(C(=O)NC(C)C)C[C@@H]32)C(=O)N1CC1CC1 | 7.1
14 | Cn1cnc2c1C(COCc1cccnc1)N(Cc1ccccc1)CC2 (configuration not stated) | 13.5
15 | O=C1CC(c2ccc(C(F)(F)F)cc2)c2c(n3ccsc3nc2=O)N1 (configuration not stated) | -1.4
16 | CC(=O)c1cccc(NC(=O)Cn2cc(-c3ccccc3)ncc2=O)c1 | -2.45
17 | c1ccc(OCCCNCc2cccs2)nc1 | -0.336
18 | O=C(NCCc1cc2nc(-c3ccncc3)ccn2n1)C1CCOCC1 | 4.59
19 | CC(=O)N1CCN(c2cnccn2)CC(CO)C1 (configuration not stated) | 3.03
20 | CCc1onc(C)c1C(=O)N1CCC(c2cc3ncccc3cn2)CC1 | 1.68
21 | CNC(=O)c1cn[nH]c1C1(C)CCCN(Cc2ccccn2)C1 (configuration not stated) | -10.5
22 | Cc1nc(Nc2nncs2)cc(C2CCCN2C)n1 (configuration not stated) | -22.6

Row | Structure (SMILES) | cytotoxicity at 10 µM [%]
23 | Cc1cc(N)nc(C2(C)CCCN2C(=O)c2cnccn2)n1 (configuration not stated) | -27.1
24 | O=C(c1cscn1)N1CCC(O)(Cn2ccc3ccncc32)CC1 | -18.2
25 | O=C(C1CCOCC1)N1CCC(O)(Cn2ccc3ccncc32)CC1 | -19.8
26 | COCCNC(=O)c1ccccc1-n1cc(CN)cn1 | -23.6
27 | Cc1cc(N(C)C)nc(NC2CCc3nc(C)nn3C2)n1 (configuration not stated) | 5.56
28 | CC(C)n1nnnc1-c1ccc(NC(=O)N(C)CCN(C)C)cc1F | -2.71
29 | O=C(NCC(=O)N1CCCCC1)c1sccc1C1CC1 | -136
30 | Cc1cc(CNC(=O)NCCC(=O)N2CCCc3ccccc32)no1 | -4.09
31 | CC(NC(=O)CNc1cc2c(cc1Cl)NC(=O)CO2)c1ccco1 (configuration not stated) | -0.0162
32 | CCC(C)NC(=O)CCNC(=O)c1c[nH]cc1-c1cccc(OC)c1 (configuration not stated) | 6.98
33 | O=C(c1cc2c([nH]c1=O)CCC2)N1CCCCCC1c1ccncc1 (configuration not stated) | -9.31
34 | CC(C)Oc1ncc(C(=O)N2CCC(CC(N)=O)CC2)cc1Cl | -9.47
35 | CC(C)(C)c1n[nH]c(C2CN(C(=O)CCCn3cccn3)CCO2)n1 (configuration not stated) | -0.839
36 | CC(C)C[C@H](NC(=O)CNC(=O)OC(C)(C)C)C(=O)OC(C)(C)C | 11.9
37 | CC(NC(=O)C1CCN(S(N)(=O)=O)CC1)c1cccc(OC(F)F)c1 (configuration not stated) | -8.5
38 | COCC(=O)N1CCCC1c1cccc(C)c1C (configuration not stated) | -1.32
39 | Cn1cccc1C(=O)NS(=O)(=O)c1cnn(-c2ccccc2F)c1 | -7.83
40 | Cn1cc(CNCCc2nccs2)c(-c2cccnc2)n1 | 1.83
41 | O=S(=O)(NCCSc1nccn1C1CC1)c1ccccc1 | -9.34
42 | N#Cc1ccc(CN(CC(N)=O)Cc2cccc(F)c2)cc1 | -2.01
43 | CS(=O)(=O)CCC(=O)NC(Cc1ccccc1)C1CC1 (configuration not stated) | 11.4
44 | CN(CCc1ccc2c(c1)CCO2)CC1CCS(=O)(=O)C1 (configuration not stated) | 7.33

Row | Structure (SMILES) | cytotoxicity at 10 µM [%]
45 | CCCN(CC1CC1)C(=O)Cn1ccccc1=O | 9.09
46 | Cc1cc(C(=O)N2CCn3cc(CN4CCCCC4)nc3C2)no1 | -77.3
47 | Cc1nnc([C@@H]2CC[C@@H]3[C@@H](CCN3S(C)(=O)=O)O2)o1 | -79.1
48 | CCN1C(=O)CO[C@@H]2CN(C(=O)C3CCOCC3)C[C@H]21 | -78.2
49 | Cc1cc(C(=O)N2CCC[C@]3(C[C@H](OCC4CC4)CO3)C2)no1 | -78.8
50 | CC(=O)N1CCC2(CCN(C(=O)c3ccc(F)c(C(F)(F)F)c3)C2)C1 (configuration not stated) | -76.1
51 | CC(=O)NCC(=O)N1CCC2(CC1)CN(c1cccnc1)C(=O)CO2 | 3.76
52 | O=C(C1CCOC1)N1C[C@H]2CN(Cc3nccs3)C[C@H]2C1 (some centres not stated) | 5.04
53 | O=c1c(-c2ccnc(NC3CCOCC3)n2)cnc2sc(Cl)cn12 | -0.962
54 | COc1ccc(OC)c(C(C(=O)O)N2CCSCC2)c1 (configuration not stated) | -1.02
55 | Cc1cc(C)cc(CCC(=O)NC(C)c2nnn[nH]2)c1 (configuration not stated) | 0.686
56 | CCc1cn[nH]c1C1CCCN(C(=O)c2cnc(NC(C)C)nc2)C1 (configuration not stated) | -13.2
57 | CN1CCC(n2nc(Cc3cccs3)nc2-c2ccncc2)CC1 | -7.76
58 | CC(C)N(C)C(=O)c1coc(CN2CCN(c3ccccc3F)CC2)n1 | 7.31
59 | CC(C)n1cnnc1CN1C(=O)CCc2ccccc21 | 0.0849
60 | CC(C)c1nc(CN(C)Cc2ccc(O)c(Cl)c2)cs1 | -7.27
61 | Cc1nccn1CCN(C)C(=O)C1CCN(C(=O)C2CCC2)CC1 | -1.45
62 | CC1(CCC(=O)N2CCC(n3cc(C4(O)CCCC4)nn3)CC2)CC1 | -7.69
63 | CC(C)c1cc(C2CCN(C(=O)Cn3cncn3)CC2)[nH]n1 | 3.65
64 | COCCC1(CO)CCCN(Cc2cc(C(F)(F)F)ccc2F)C1 (configuration not stated) | -141
65 | Cc1[nH]c2ccc(CNc3cc(C#N)ccn3)cc2c1C | -8.4
66 | Cc1cccc2cc(C(=O)N3CCSCC3)n(C)c12 | 6.25

Row | Structure (SMILES) | cytotoxicity at 10 µM [%]
67 | CN1CCN(Cc2ccc(Cl)cc2)CC1C(=O)O (configuration not stated) | -2.31
68 | COCc1noc(CN2C[C@H](C3CC3)[C@@H](N(C)C)C2)n1 | 1.31
69 | CCCS(=O)(=O)N1CCC2(CC1)CC(=O)N(Cc1cc(F)cc(F)c1)C2 | 8.78
70 | Cc1ccc2nc(-c3nc4c([nH]3)CC(C)(C)CNC4=O)cn2c1 | 5.31
71 | CCn1cc(CN(C)Cc2cnn(-c3ccc(F)cc3)c2)cn1 | -5.44
72 | Cc1nc(CNC(=O)c2cc(COc3ccccc3F)[nH]n2)n[nH]1 | -7.42
73 | Cc1cc(=O)[nH]c(=O)n1-c1cccc(Cl)c1Cl | -3.57
74 | Cc1ccccc1CCC(=O)N1CCc2ncnc(NCCO)c2CC1 | -21
75 | Cc1csc2c(N3CCNC(C(=O)NCc4cccnc4)C3)ncnc12 (configuration not stated) | 1.74
76 | CN(CCCOc1ccccc1Cl)C(=O)CN1CCNC1=O | -0.2
77 | CNc1nc2c(c(C(=O)N3CCCC3)n1)CN(Cc1ccco1)CC2 | -113
78 | Cc1cnn(C2CN(CC(=O)NCC(C)C)C2)c1 | -1.33
79 | Cc1cc(C)c(CNC(=O)NCC(O)c2ccccc2F)c(=O)[nH]1 (configuration not stated) | -0.185
80 | COc1ccc(C(O)CNC(=O)NCc2c(C)cc(C)[nH]c2=O)cc1 (configuration not stated) | -2.99
81 | O=C(NCc1ccccc1Cn1cncn1)C1CCCC1 | -2.34
82 | CN(C(=O)CN1CCC(NC(=O)c2cccs2)CC1)c1ccccc1 | -8.55
83 | O=C(NCc1cc[nH]n1)N1CCCC(N2CCCC2)C1 (configuration not stated) | -3.18
84 | CCCc1n[nH]c(C2CN(C(=O)c3cccnc3N(C)C)CCO2)n1 (configuration not stated) | -2.91
85 | CN1CC(C(=O)NCCOc2ccc3c(c2)OCO3)CC1=O (configuration not stated) | -4.35
86 | CCN(CC)CC1CCN(C(=O)CCn2cccn2)CC1 | -13.3
87 | COCCCN1CCC(N(Cc2noc(C)n2)C(C)=O)C1 (configuration not stated) | -4.22
88 | CC(C)CCN(C(=O)c1nc(S(C)(=O)=O)n2ccccc12)C1CC1 | -2.63

Row | Structure (SMILES) | cytotoxicity at 10 µM [%]
89 | Cc1ncc(Cl)c(C(=O)N2CCCC(n3nc(C)nc3C)C2)n1 (configuration not stated) | -0.426
90 | Cn1cc(Cl)cc1C(=O)N1CCCN(Cc2ccccc2)CC1 | -5.19
91 | CCNc1cc2c(nn1)CCN(C(=O)c1cccnc1N(C)C)C2 | -13.4
92 | NC(=O)c1cc(C2CCCN(CCOCC(F)(F)F)C2)n[nH]1 (configuration not stated) | -11.8
93 | CC(C)(C)c1n[nH]c(C2CN(C(=O)c3ccsc3)CCO2)n1 (configuration not stated) | -12.3
94 | c1cnn(C2CN(Cc3nc(-c4ccsc4)no3)C2)c1 | -12.2
95 | c1cncc(-c2nccc(CN3CCC(N4CCCCC4)CC3)n2)c1 | -26
96 | O=C(NCc1ccco1)[C@@H]1CCO[C@@H]2CCN(c3ncccn3)C[C@H]21 | -77.6
97 | CCOCC1CN(C(=O)c2cscn2)Cc2cn(C)nc21 (configuration not stated) | -76.6
98 | O=C(C[C@@H]1COC[C@H]2CN(CC3CC3)C[C@@H]12)N1CCCCO1 | 4.08
99 | Cc1ccnc(OC[C@@]23CCO[C@@H]2CCN(c2ncc(F)cn2)C3)n1 | 10.9
100 | CC(C)NC(=O)[C@H]1C[C@@H]2[C@@H](C1)OCCN2Cc1ccsc1 | 9.49
101 | CC(C)NC(=O)[C@H]1C[C@@H]2[C@@H](C1)OCCN2Cc1nccs1 | 6.1
102 | O=C1NC2(CCN(c3ncccn3)CC2)CC1c1cccnc1 (configuration not stated) | -71.4
103 | COCCNC(=O)[C@@]12CCO[C@@H]1CCN(Cc1cc(C)on1)C2 | -69.8
104 | O=C(c1cccc(F)c1)N1CCN2C[C@H](OCc3cccnc3)C[C@H]2C1 | 4.4
105 | COc1ccc(CN2CCO[C@H]3CN(C4CCC4)CC[C@H]3C2=O)cc1 | -148
106 | CCc1nccn1CC(=O)N1C[C@@H]2CC[C@H]1CN(S(=O)(=O)N(C)C)C2 | -6.38
107 | O=C(CSCC1CC1)N1C[C@H]2CC[C@@H](C1)N(Cc1ccccn1)C2=O | 5
